For nine compounds, Kd, ED50 and AD50 results are on record in ChEMBL document CHEMBL1123989, “Effects of addition of a 2-methyl group to ethyl nipecotates (beta-meperidines) on receptor affinities and opiate agonist/antagonist activities” (J Med Chem, 1988).

pKd: −log10 of the molar value. Active and inactive are the calls of the source.

One assay concerns the target Mu-type opioid receptor (Rattus norvegicus, UniProt P33535). Put plainly: Binding affinity at Opioid receptor mu 1 in rat brain membrane was determined by using curve-fitting ligands ([3H]DHM, [3H]DADL, [3H]DSLET, [3H]EKC). The format is cell membranes. The essentials: (§1)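 Rat brain membranes in Tris pH 7.7, preincubated 1 h at 37 °C to strip endogenous opioids. 12 mg tissue per tube with tritiated ligand plus competitor, 1 h at 25 °C, then filtered. Nonspecific binding defined with 1.0 μM unlabeled form of the tracer. Each curve run twice at two tracer concentrations. Affinities from simultaneous LIGAND curve-fitting.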

Assay [1] concerns Mus musculus. As to the kind of experiment: Effective dose to show narcotic analgesic activity was evaluated in mouse tail-flick test when administered subcutaneously. It counts as functional. The following applies: sc. The essentials: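 Male Swiss-Webster mice (21-28 g), pretested twice; heat lamp set for a 2-4 s baseline flick with a 6.5 s cut-off. Three doses, 10 mice/dose, given sc. Latency read at 10-60 min. % of maximum possible increase taken at peak effect. ED50 with 95% CL from a log-dose probit plot (Litchfield–Wilcoxon).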
For orientation: Thermal pain tests record how soon the animal reacts.

Assay [2] has as its target Delta-type opioid receptor (Rattus norvegicus, UniProt P33533). As to the kind of experiment: Binding affinity at Opioid receptor delta 1 in rat brain membrane was determined by using curve -fitting LIGAND([3H]DHM, [3H]DADL, [3H]DSLET, [3H]EKC). It counts as cell membranes. The essentials:
as §1

Assay [3] deals with Kappa-type opioid receptor (Cavia porcellus, UniProt P41144). Put plainly: Binding affinity at Opioid receptor kappa 1 in guinea pig brain membrane determined by using [3H]U-69593 as radioligand. It counts as cell membranes. The method, boiled down:
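Guinea pig brain membranes prepared as for the rat assay (Tris pH 7.7, 1 h 37 °C preincubation). Displacement of [3H]U69,593 over 1 h at 25 °C, then filtered. Nonspecific binding with 1.0 μM unlabeled U69,593. Curves repeated twice at two tracer concentrations. Values by LIGAND analysis.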

For assay [4], the system named is Mus musculus. As to the kind of experiment: Antagonistic activity to show narcotic effect induced by subcutaneous administration of 21.08 umol/kg of morphine in mouse tail-flick test. The format is functional. The essentials: (§2)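 Male Swiss-Webster mice. Tail-flick latency read at 10, 20, 30, 45 and 60 min. % antagonism = 100 − (% agonism with morphine)/0.80, taken at peak effect. AD50 with 95% CL by Litchfield–Wilcoxon from the log-dose plot.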

In assay [5] the test system is Mus musculus. As to the kind of experiment: Antagonistic activity to show narcotic effect induced by subcutaneous administration of 21.08 umol/Kg of morphine in mouse tail-flick test; NA=No antagonism. The format is functional, organism-based. The method, boiled down:
as §2

Sequence of Kappa-type opioid receptor (P41144 whole entry): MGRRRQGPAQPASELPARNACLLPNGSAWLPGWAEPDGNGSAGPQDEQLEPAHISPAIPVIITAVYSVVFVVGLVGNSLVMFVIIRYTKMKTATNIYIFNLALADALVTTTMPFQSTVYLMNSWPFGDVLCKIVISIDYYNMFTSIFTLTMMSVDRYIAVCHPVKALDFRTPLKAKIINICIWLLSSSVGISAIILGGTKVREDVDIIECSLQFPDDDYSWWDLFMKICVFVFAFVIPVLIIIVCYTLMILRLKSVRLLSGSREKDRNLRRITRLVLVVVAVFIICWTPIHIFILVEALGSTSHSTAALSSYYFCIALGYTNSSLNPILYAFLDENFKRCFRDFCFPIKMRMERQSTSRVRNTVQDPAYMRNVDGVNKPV
Sequence of Delta-type opioid receptor (P33533 whole entry): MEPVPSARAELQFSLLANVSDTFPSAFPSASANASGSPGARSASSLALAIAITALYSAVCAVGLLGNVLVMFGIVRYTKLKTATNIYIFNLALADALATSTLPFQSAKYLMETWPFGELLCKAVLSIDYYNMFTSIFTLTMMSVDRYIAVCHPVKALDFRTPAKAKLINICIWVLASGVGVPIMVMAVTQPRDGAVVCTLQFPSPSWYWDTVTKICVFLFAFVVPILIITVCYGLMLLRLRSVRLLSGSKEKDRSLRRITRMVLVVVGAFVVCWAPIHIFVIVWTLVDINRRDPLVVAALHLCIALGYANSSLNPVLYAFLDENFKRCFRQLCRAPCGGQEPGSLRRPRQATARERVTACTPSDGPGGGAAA
Sequence of Mu-type opioid receptor (P33535 whole entry): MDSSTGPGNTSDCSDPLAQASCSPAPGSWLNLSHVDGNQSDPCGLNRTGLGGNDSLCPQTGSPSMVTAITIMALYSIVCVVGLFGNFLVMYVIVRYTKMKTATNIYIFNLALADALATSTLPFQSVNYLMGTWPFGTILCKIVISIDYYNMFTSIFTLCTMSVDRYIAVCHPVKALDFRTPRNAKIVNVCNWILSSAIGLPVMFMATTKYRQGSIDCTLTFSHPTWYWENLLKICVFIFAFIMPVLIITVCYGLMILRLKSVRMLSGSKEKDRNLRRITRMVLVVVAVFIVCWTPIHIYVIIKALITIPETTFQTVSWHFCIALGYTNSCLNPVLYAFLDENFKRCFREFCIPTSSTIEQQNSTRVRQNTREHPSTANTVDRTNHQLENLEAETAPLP

Usually pKd stands for −log10 of the Kd, conventionally taken in molar units. A high value points to a low Kd. By ED50 is commonly meant the dose that gives a 50% effect, or the effect in half of the subjects. Read a high ED50 as weaker potency. As for `C=CCN1CCC[C@](C(=O)OCC)(c2cccc(O)c2)[C@@H]1C`, the pKd at Mu-type opioid receptor is 6.51; in assay [2] it was 6.11; in assay [3] it was 6.08. In addition, in the assay with Mus musculus [1], the ED50 was above 118 µmol/kg. In the assay on Mus musculus [4], this compound registered an AD50 of 112 µM/kg.
For `CCOC(=O)[C@]1(c2cccc(O)c2)CCCN(C)C1` the same measures were 7.44, 5.40, 5.66, above 290 µmol/kg and 24 µM/kg.
`C=CCN1CC[C@]23c4c5ccc(O)c4O[C@H]2[C@@H](O)C=C[C@H]3[C@H]1C5` [NALORPHINE]: in the assay with Mus musculus [1], the ED50 was 828 µmol/kg. In the assay with Mus musculus [4], this compound came in with an AD50 of 2 µM/kg.
As for `CCOC(=O)[C@]1(c2cccc(O)c2)CCCN(CC2CC2)C1`, the negative logarithm of the Kd (pKd) at Mu-type opioid receptor is 8.10; in assay [2], 6.59; in assay [3], 6.92. Moreover, the ED50 in the assay with Mus musculus [1] was found to be 68 µmol/kg. The same compound yielded an AD50 in the assay on Mus musculus [4] of 19 µM/kg.
In the same order, the values of `CCOC(=O)[C@]1(c2cccc(O)c2)CCCN(CCc2ccccc2)[C@H]1C` are 6.42, 6.77, 5.59, above 198 µmol/kg and above 198 µM/kg.
For `C=CCN1CCC[C@](C(=O)OCC)(c2cccc(O)c2)C1` the same measures were 7.59, 6.15, 6.35, above 229 µmol/kg and above 192 µM/kg.
Consider `CCOC(=O)[C@]1(c2cccc(O)c2)CCCN(CC2CC2)[C@H]1C`, for which the pKd on Mu-type opioid receptor is 6.81; in assay [2] it was 6.20; in assay [3], 6.08. Moreover, the ED50 in the assay with Mus musculus [1] is above 452 µmol/kg. In addition, the AD50 with Mus musculus [4] turned out to be 75 µM/kg.
For `CCOC(=O)[C@]1(c2cccc(O)c2)CCCN(C)[C@H]1C` the same measures were 6.75, 6.04, 5.72, above 510 µmol/kg and 14 µM/kg.
For `CCOC(=O)C1(c2ccccc2)CCN(C)CC1` [MEPERIDINE], the AD50 entry in the assay with Mus musculus [5] was “inactive”. It took a dose of 25 µmol/kg to reach the 50% effect level with Mus musculus [1] (ED50).
